# Data taken from ChEMBL document CHEMBL4513216, “Probing the Open Global Health Chemical Diversity Library for Multistage-Active Starting Points for Next-Generation Antimalarials” (ACS Infect Dis, 2020).
# Experiment: Toxicity liver stage against HepG2, at 10uM
# Type: cell-based
# Set-up: test concentration 10 uM, cell line HepG2-A16-CD81EGFP
# Conditions: human, HepG2-A16-CD81EGFP cells; read-out: INHIBITION
# Method in brief: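 Uninfected HepG2-A16-CD81EGFP cells, 3 × 10^3 per well, 1536-well, plated on prespotted compound at 10 μM final, parasite-free screening media added to match infected plates; puromycin 10 μM positive, DMSO 0.5% negative; run in parallel with 48 h PbLuc assay at 37 °C, 5% CO2; viability by CellTiter-Glo luminescence, normalized to controls.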
row,Compound,cytotoxicity at 10 µM [%]
1,CCSc1nc2ccccc2c(=O)n1OCC(=O)OC,-5.49
2,Cc1cc(S(=O)(=O)N(CC(N)=O)CC(C)C)ccc1Br,-10.1
3,CN1CC[C@H](c2nnc(-c3cncn3C)o2)C1,-2.88
4,CC(=O)N1N=C(COc2ccc3c(c2)OCO3)OC1c1cccc(Cl)c1 (stereo unspecified),-1.77
5,Cc1nnsc1C(=O)NCCn1ccc(-c2ccncc2)n1,1.92
6,Cc1cncc(Oc2ccc(CN)cc2)n1,9.81
7,CCc1cnc(N2CCC3(CCN(Cc4cccc(C)c4)C3=O)C2)nc1 (stereo unspecified),-0.891
8,COc1cccc(CC(=O)N2CCc3ncnc(C)c3CC2)c1,-1.59
9,CO[C@@H]1CCN(c2ncc(F)cn2)[C@@H]2CN(CC3CC3)C[C@@H]21,12.3
10,COCCC(=O)N1CCC2(COCc3cnc(NCC4CC4)nc32)C1 (stereo unspecified),6.24
11,COc1cc(C2SCC(=O)Nc3n[nH]cc32)cc(OC)c1O (stereo unspecified),7.85
12,CCn1nc(C)c2c1cnn2CCNS(=O)(=O)c1cccs1,4.51
13,CN(C(=O)c1cn(C)cn1)[C@@H]1CCC[C@@H](Oc2ccccc2)[C@@H]1O,23
14,O=S(=O)(c1ccccc1F)N1CCCC(c2nccs2)C1 (stereo unspecified),-11
15,NCCn1nc(C2CCN(Cc3ccccc3)C2)c2nccnc21 (stereo unspecified),0.975
16,CC(=O)N1CC2(CCN(Cc3ccc(Cl)cc3)CC2)Cc2ccccc21,14.2
17,CC(C)c1nnc(NC(=O)C2CSCN2C(=O)C2CCC2)s1 (stereo unspecified),5.04
18,CCCN1CCCN(C(=O)c2ccc(Oc3cccnc3)cc2)CC1,-46.9
19,COCCCc1nc(-c2ccc(S(=O)(=O)N3CCCC3)cc2)cs1,-46.3
20,CC(O)CN(Cc1cccc(C(=O)N(C)C)c1)c1ccccc1 (stereo unspecified),2.45
21,CC1CN(C)CCN1C(=O)COc1cccc(Oc2ccccn2)c1 (stereo unspecified),10.7
22,CCC(c1ccccc1)S(=O)(=O)CCO (stereo unspecified),-136
23,Cc1ncc(S(=O)(=O)N(CC(C)C)c2cccc(O)c2)s1,-41.2

row,Compound,cytotoxicity at 10 µM [%]
1,Cc1cc(C(=O)N2CCCC2CN2CCCC2)no1 (stereo unspecified),10
2,CN(C)Cc1ccc(C(=O)N2CCCC(n3cccn3)C2)cc1 (stereo unspecified),-0.798
3,CC(=O)N1CCC(NC(=O)c2cc(Cl)ccc2O)CC1,0.0966
4,Cc1nc(C(=O)NS(=O)(=O)c2cccc(C#N)c2)cs1,-1.95
5,COCCN1CCC(NC(=O)C/C=C/c2ccc(C(C)C)cc2)CC1,-0.616
6,Cn1c(C2CCCCN2C(=O)CN2CCCC2=O)nc2ccccc21 (stereo unspecified),-0.62
7,CNC(=O)NC(=O)C(C)N1CCC(c2c[nH]c3ccc(OC)cc23)CC1 (stereo unspecified),12.5
8,CC(NC(=O)CCn1cccn1)c1cccs1 (stereo unspecified),-3.57
9,CC(C)(C)n1ncc2c1CCCC2NCc1ccc2c(c1)CCO2 (stereo unspecified),2.55
10,Cc1nc(C)c(C(=O)Nc2cccc(CN3CCC(CO)CC3)c2)o1,-154
11,CCn1cc(S(=O)(=O)NC(=O)CCc2c[nH]c3ccccc23)cn1,-11.3
12,COCc1ccc(C(=O)NS(=O)(=O)c2ccc3c(c2)CCC(=O)N3)cc1,-1.89
13,Cc1nnc(C(C)N2CCc3[nH]c4ccc(Cl)cc4c3C2)o1 (stereo unspecified),-9.77
14,Cc1ccnc(NC(=O)C2CCN(CCCn3ccnc3)CC2)c1,-57.9
15,COc1cccc(CN(C)Cc2nc(C(C)C)no2)c1,-43.6
16,Clc1cccc(-c2noc(CCN3CCN(c4ccncc4)CC3)n2)c1,24
17,CCOCCNC(=O)C(CCSC)NC(=O)c1ccc2ccccc2n1 (stereo unspecified),-9.95
18,Cc1cc(NC(N)=O)ccc1C(=O)N(C)C,12.2
19,CC(O)CN1CCN(Cc2csc(-c3ncccn3)n2)CC1 (stereo unspecified),5.4
20,Cc1nnc([C@@]23CCO[C@@H]2CCN(S(=O)(=O)c2ccccc2)C3)o1,-99.4
21,CC(C)Nc1ncnc2c1CCN(C(=O)CCc1ccccc1)CC2,-72
22,CC(C)NC(=O)N1CC(=O)c2sc(Nc3ccc(C#N)cc3)nc2C1,-7.77
23,CN(CCCc1ccccc1)C(=O)c1cn2c(n1)CNCC2,-52.4

row,Compound,cytotoxicity at 10 µM [%]
1,CC(C)n1ccnc1C1CCCN(c2nc3ccccc3s2)C1 (stereo unspecified),5.07
2,O=C(CCN1CCCC(CC2CC2)(C(=O)O)C1)NC1CCCC1 (stereo unspecified),18.7
3,CC(C)N1CCC(C(=O)NC[C@H]2CCc3ccccc3O2)CC1,11.1
4,CSc1cccc(CN(C)C(=O)c2cccc(C3CCCNC3)c2)c1 (stereo unspecified),-1.08
5,CC(C)C[C@H](Nc1nc(C2CCCC2)nc2c1cnn2C)C(N)=O,-42.3
6,OC(c1ccccn1)C1CCN(Cc2cc3n(n2)CCNC3)CC1 (stereo unspecified),15.4
7,COc1ccc(-c2cc(N)ccn2)c(OC)c1OC,11.4
8,C[C@@H]1CN(Cc2cc(C3CCCCC3)no2)CC[C@]1(C)O,-13.2
9,COCCC(=O)N[C@H]1CC[C@H](Nc2nccc(-c3ccncc3)n2)C1,11.5
10,Cc1cc(CN2CCCC2)cc(Oc2ccc(C(F)(F)F)cn2)c1,-9.72
11,CCN1CCN(c2ncnc3c2CCN(C(=O)C2CC2)C3)CC1,-3.2
12,CC(=O)N1CCc2[nH]cnc2C12CCN(C(=O)Cc1cccs1)CC2,7.2
13,CCNC(=O)[C@@H]1C[C@H](N)CN1Cc1ccc(-c2cc[nH]n2)o1,-47.6
14,COc1ccc2c(c1)OCC(Cc1cncc(N)c1)C2 (stereo unspecified),-0.918
15,Cc1sc2ncnc(N3CCC(N(C)Cc4cnn(C)c4)CC3)c2c1C,-2.98
16,COc1ccc(-c2ccoc2)cc1CNC1CCCC1,-3.45
17,CN(Cc1ccccc1)S(=O)(=O)N1C[C@@H](C(=O)O)[C@H](C2CC2)C1,-150
18,Cc1ncsc1CCN(C)C(=O)CN1CCOC1=O,-15.3
19,CC(C)=CCC1(C(=O)O)CCCN(CCC(=O)NC2CC2)C1 (stereo unspecified),-7.69
20,CCc1n[nH]c(C(=O)N2CCN(c3ccc4ccccc4c3)CC2)c1C,-3.03
21,CNc1nc(C)c(C(=O)N2CCC(C(O)Cc3ccccc3)CC2)s1 (stereo unspecified),3.11
22,O=C(C1CC1)N1CCC(C(=O)N2CCC(c3ccc(F)cc3)C2)CC1 (stereo unspecified),-46.3
23,NC(=O)CCn1cc(CNCc2csc(N)n2)c2ccccc21,6.7

row,Compound,cytotoxicity at 10 µM [%]
1,CCc1cnc(NCCS(=O)(=O)N(C)C)nc1,-10.2
2,CC(=O)N[C@@H]1CN(C(=O)c2cc3ccccc3[nH]2)C[C@H]1c1ccc(C)o1,-10.2
3,COc1ccc(C)cc1NC(=O)c1coc(C)n1,-7.66
4,COCc1ncc(CN(Cc2ccncc2)Cc2ccc(C)s2)cn1,-47
5,COc1ccc(-c2nccn2CC(O)CN2CCCC2)c(F)c1 (stereo unspecified),2.87
6,CC(=O)Nc1ccc(Cl)c(C(=O)N(C)C(C)c2nccs2)c1 (stereo unspecified),-42.8
7,O=C1CC2(CCN(Cc3ccc(Cl)s3)C2)C(=O)N1 (stereo unspecified),-3.3
8,CCn1ccc2ccc(CN3CCCC3c3nc(C(C)C)no3)cc21 (stereo unspecified),5.15
9,CC(C)SCC(=O)N1CCc2c(nc(N(C)C)nc2N(C)C)C1,21.1
10,Cc1nnc(CCNC2CCN(c3ncnc4c(C)csc34)CC2)s1,20.7
11,NC(=O)C1CCCN(Cc2c(-c3ccco3)[nH]c3ncccc23)C1 (stereo unspecified),3.91
12,c1ccc(CCN2CCN(c3ccc4nncn4n3)CC2)cc1,-11.7
13,CCc1nc(C2CCCN2Cc2cc(C)nc3ccccc23)no1 (stereo unspecified),86
14,CCc1nc(C2CCCN(C(=O)c3ccccc3F)C2)no1 (stereo unspecified),2.64
15,O=C1CN(C(=O)c2cccc(OCc3cscn3)c2)CCN1,1.9
16,CCOCCN1CCC(C(=O)c2cc(F)ccc2F)CC1,-7.33
17,Cn1cc(NS(=O)(=O)c2ccc(C(F)(F)F)cc2)ccc1=O,6.08
18,CCn1cc(NC(=O)NCC(O)COc2ccccc2)cn1 (stereo unspecified),-8.6
19,CCn1nc2c(cc1=O)CN(Cc1nc(-c3cccs3)no1)CC2,-8.99
20,NC(=O)C1CCCN(c2ccc(CNC(=O)c3cnsn3)cc2)C1 (stereo unspecified),2.25
21,c1cc(CNCC2CNc3ccnn3C2)cc(OC2CCCC2)n1 (stereo unspecified),-3.02
22,O=C(CCc1ccc(Cl)s1)N1CCC(N2CCNC2=O)CC1,2.6
23,Cc1nc(CN(C)CC2CCCN2c2cccnn2)nc2ccccc12 (stereo unspecified),-6.31

row,Compound,cytotoxicity at 10 µM [%]
1,CC(=O)NCc1ccc(C(=O)N2CCCCC2Cn2cccn2)o1 (stereo unspecified),-4.22
2,CCCNC(=O)CNc1cc(C#N)ccc1OCC,-11.6
3,Cc1nc(C)n(CC2CCCN(Cc3nc(C4CC4)no3)C2)n1 (stereo unspecified),-7.76
4,Cc1nc(CN2CCCN(C(=O)c3ccccn3)CC2)oc1C,0.289
5,CC(c1nc(C2CC2)no1)N1CCN(Cc2cccc(C#N)c2)CC1 (stereo unspecified),3.92
6,O=C(C1CCCCC1)N1CCC2(CC1)CNCc1ccccc12,-6.13
7,Fc1ccc(CN2CCO[C@H]3[C@H](Oc4ccccn4)CC[C@@H]32)cc1,6.44
8,CC(C)NC(=O)N1CCC2(CCC(=O)N2CCN(C)C)CC1,-7.13
9,Fc1ccc(N2CCOC3(COCCN(c4ncccn4)C3)C2)cc1 (stereo unspecified),-95.4
10,O=C(NC1CC1)[C@@H]1CCO[C@@H]2CCN(CC3CCC3)C[C@H]21,-111
11,Fc1ccc(CN2CCCC3(COCCN(Cc4c[nH]nn4)C3)C2)cc1 (stereo unspecified),4.9
12,Cc1ccc(CNC2CCCc3c2cnn3Cc2ccccc2)s1 (stereo unspecified),0.338
13,Cc1nc(N2CCOCC2)nc2c1CCN(Cc1ccsc1)CC2,-130
14,O=C(c1ccccc1)N1CCCC2(CCN2Cc2cccc(F)c2)C1 (stereo unspecified),-121
15,O=C(c1cccnc1)N1CCC2(CCN(C(=O)N3CCCC3)CC2)C1,-103
16,CCC(=O)N1CCC2(CC1)CC(N1CCOCC1)c1cc(C)ccc12 (stereo unspecified),-149
17,Cc1ccc(CN2CC[C@@H]3[C@@H](CO[C@H]3CN(C)C)C2)o1,-130
18,c1cnc(N2CCC3(CCN(Cc4cccnc4)CC3)CC2)nc1,-88.4
19,CN(C)C(=O)CN1C[C@H]2CC[C@@H](C1)N(Cc1cccc(Cl)c1Cl)C2,-5.3
